Measurements from ChEMBL document CHEMBL1157157, “N-Aroyl-3,5-bis(benzylidene)-4-piperidones: a novel class of antimycobacterial agents” (Bioorg Med Chem, 2008).
In brackets after ≈: the same amount, converted by molar mass. Activity calls are given as the source filed them. The calls are words filed in the database; no cut-off is given here.

What was measured:
[1] = Lipophilicity, log P of the compound; assay type: physicochemical; conditions: octanol/water
Method in brief: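 log P calculated with ACD algorithm and database statistics; not measured experimentally.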

[2] = system: Mus musculus; assay: Neurotoxicity in mouse at 300 mg/kg after 4 hrs; assay type: toxicity, organism-based; set-up: dose 300 mg/kg; conditions: in vivo
Method in brief: (§1)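 Mice dosed intraperitoneally at 30, 100 and 300 mg/kg; 1a and 1b given as hydrochloride salts. Observed 0.5 and 4 h after dosing. Value is number of animals showing neurological deficit over number dosed. Deaths also recorded.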

[3] = system: Mus musculus; assay: Neurotoxicity in mouse at 300 mg/kg after 0.5 hrs; assay type: toxicity, organism-based; set-up: dose 300 mg/kg; conditions: in vivo; method in brief: as §1
[4] = system: Mycobacterium tuberculosis; assay: Antimycobacterial activity against Mycobacterium tuberculosis H37Rv at 6.25 ug/ml by broth microdilution assay; assay type: functional
Method in brief: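 Single-concentration screen at 6.25 µg/mL against M. tuberculosis H37Rv (ATCC 27294), broth microdilution in BACTEC 12B medium. Read-out is % growth inhibition versus controls. At least 90% inhibition counted as active.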

[5] = system: Mus musculus; assay: Neurotoxicity in mouse at 100 mg/kg after 4 hrs; assay type: toxicity, organism-based; set-up: dose 100 mg/kg; conditions: in vivo; method in brief: as §1
[6] = system: Mycobacterium tuberculosis; assay: Antimycobacterial activity against Mycobacterium tuberculosis H37Rv by broth microdilution assay; assay type: functional
Method in brief: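 M. tuberculosis H37Rv (ATCC 27294) grown in BACTEC 12B medium, broth microdilution. MIC taken as the lowest concentration giving a 90% reduction in fluorescence relative to controls. Rifampin served as reference drug.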

[7] = system: Mus musculus; assay: Neurotoxicity in mouse at 100 mg/kg after 0.5 hrs; assay type: toxicity, organism-based; set-up: dose 100 mg/kg; conditions: in vivo; method in brief: as §1
[8] = system: Rattus norvegicus; assay: Neurotoxicity in rat at 30 mg/kg, po after 0.25 hrs; assay type: toxicity, organism-based; set-up: dose 30 mg/kg, route oral; conditions: in vivo
Method in brief: (§2)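 Rats dosed orally at 30 or 50 mg/kg and examined for neurotoxicity 0.25, 0.5, 1, 2 and 4 h after dosing. Four animals per group, with three rats at one 0.5 h time point.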

[9] = system: Liver; assay: Stimulation of respiration in rat liver mitochondria assessed as effect on swelling at 100 uM; assay type: functional
Method in brief: (§3)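 Rat liver mitochondria isolated by differential centrifugation (respiratory control ratio 5–7). Swelling of fresh mitochondria followed at 30 °C in 125 mM sucrose, 65 mM KCl, 10 mM Hepes, 5 mM potassium phosphate, 1 mM MgCl2, pH 7.2, with 5 mM succinate. Compounds tested at 5, 10 and 100 μM; DMSO solvent control.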

[10] = system: Liver; assay: Stimulation of respiration in rat liver mitochondria assessed as effect on swelling at 10 uM; assay type: functional; method in brief: as §3
[11] = system: Liver; assay: Stimulation of respiration in rat liver mitochondria assessed as effect on swelling at 5 uM; assay type: functional; method in brief: as §3
[12] = system: Mycobacterium tuberculosis; assay: Antimycobacterial activity against Mycobacterium tuberculosis H37Rv at 12.5 ug/ml by broth microdilution assay; assay type: functional
Method in brief: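 Primary screen against M. tuberculosis H37Rv (ATCC 27294) at a single concentration of 12.5 µg/mL in BACTEC 12B medium by broth microdilution. Growth inhibition expressed as % relative to controls. Hydrochloride salt used where applicable.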

[13] = system: Rattus norvegicus; assay: Neurotoxicity in rat at 30 mg/kg, po after 0.5 hrs; assay type: toxicity, organism-based; set-up: dose 30 mg/kg, route oral; conditions: in vivo; method in brief: as §2
[14] = system: Rattus norvegicus; assay: Neurotoxicity in rat at 30 mg/kg, po after 2 hrs; assay type: toxicity, organism-based; set-up: dose 30 mg/kg, route oral; conditions: in vivo; method in brief: as §2
[15] = system: Rattus norvegicus; assay: Neurotoxicity in rat at 50 mg/kg, po after 1 hr; assay type: toxicity, organism-based; set-up: dose 50 mg/kg, route oral; conditions: in vivo; method in brief: as §2
[16] = system: Rattus norvegicus; assay: Neurotoxicity in rat at 30 mg/kg, po after 4 hrs; assay type: toxicity, organism-based; set-up: dose 30 mg/kg, route oral; conditions: in vivo; method in brief: as §2

SMILES | logP ([1]; read-out: logP) | Activity [2] | Activity [3] | inhibition at 6.25 µg/mL [4] | Activity [5] | logP [1] | MIC [6] | Activity [7] | further results
COc1ccc(C(=O)N2C/C(=C\c3ccc(Cl)cc3)C(=O)/C(=C/c3ccc(Cl)cc3)C2)cc1 | 6 | Non-toxic | Non-toxic | 47% | Non-toxic | – | – | – | –
Cl.O=C1/C(=C/c2ccc(Cl)cc2)CN(C(=O)c2ccc(OCCN3CCCCC3)cc2)C/C1=C\c1ccc(Cl)cc1 | – | – | – | 86% | – | 8.1 | – | – | –
Cl.O=C1/C(=C/c2ccc([N+](=O)[O-])cc2)CN(C(=O)c2ccc(OCCN3CCCCC3)cc2)C/C1=C\c1ccc([N+](=O)[O-])cc1 | – | – | – | 100% | Non-toxic | 6.6 | 3.13 mg/L | – | –
CCN(CC)CCOc1ccc(C(=O)N2C/C(=C\c3ccc(Cl)cc3)C(=O)/C(=C/c3ccc(Cl)cc3)C2)cc1.Cl | – | Non-toxic | Non-toxic | 37% | Non-toxic | 8 | – | Non-toxic | –
CC[N+](C)(CC)CCOc1ccc(C(=O)N2C/C(=C\c3ccc(C)cc3)C(=O)/C(=C/c3ccc(C)cc3)C2)cc1.[I-] | 3.1 | Toxic | – | 81% | Non-toxic | – | – | Non-toxic | –
Cl.O=C1/C(=C/c2ccccc2)CN(C(=O)c2ccc(OCCN3CCOCC3)cc2)C/C1=C\c1ccccc1 | 5.4 | Non-toxic | – | 100% | Non-toxic | – | 6.25 mg/L | Non-toxic | –
CN(C)CCOc1ccc(C(=O)N2C/C(=C\c3ccccc3)C(=O)/C(=C/c3ccccc3)C2)cc1.Cl | – | Non-toxic | Non-toxic | 98% | Non-toxic | 5.9 | 1.56 mg/L | Non-toxic | Activity [8]: Non-toxic; Activity [9]: inactive; Activity [10]: inactive; Activity [11]: inactive
Cl.O=C1/C(=C/c2ccc([N+](=O)[O-])cc2)CN(C(=O)c2ccc(OCCN3CCOCC3)cc2)C/C1=C\c1ccc([N+](=O)[O-])cc1 | 5 | Non-toxic | – | 100% | Non-toxic | – | 6.25 mg/L | Non-toxic | –
Cc1ccc(/C=C2\CN(C(=O)c3ccc(OCCN(C)C)cc3)C/C(=C\c3ccc(C)cc3)C2=O)cc1.Cl | – | Non-toxic | Non-toxic | 100% | Non-toxic | 6.8 | 3.13 mg/L | – | –
Cl.O=C1/C(=C/c2ccccc2)CNC/C1=C\c1ccccc1 | – | Non-toxic | Non-toxic | – | Non-toxic | 5.7 | 3.13 mg/L | Non-toxic | inhibition at 12.5 µg/mL [12]: 99%
CO[C@H]1/C=C/O[C@@]2(C)Oc3c(C)c(O)c4c(O)c(c(/C=N/N5CCN(C)CC5)c(O)c4c3C2=O)NC(=O)/C(C)=C\C=C\[C@H](C)[C@H](O)[C@@H](C)[C@@H](O)[C@@H](C)[C@H](OC(C)=O)[C@@H]1C [RIFAMPIN] | – | – | – | – | – | – | 0.07 mg/L (≈ 0.0851 µM) | – | –
CN(C)CCOc1ccc(C(=O)N2C/C(=C\c3ccc([N+](=O)[O-])cc3)C(=O)/C(=C/c3ccc([N+](=O)[O-])cc3)C2)cc1.Cl | 5.5 | – | – | 27% | Non-toxic | – | – | Non-toxic | Activity [13]: Non-toxic
O=C1/C(=C/c2ccccc2)CN(C(=O)c2ccccc2)C/C1=C\c1ccccc1 | 5.5 | – | – | 0% | – | – | – | – | –
CCN(CC)CCOc1ccc(C(=O)O)cc1.Cl | 2.9 | Non-toxic | Non-toxic | 12% | Non-toxic | – | – | Non-toxic | –
Cc1ccc(/C=C2\CNC/C(=C\c3ccc(C)cc3)C2=O)cc1 | – | Non-toxic | Non-toxic | 0% | Non-toxic | 6.6 | – | Non-toxic | –
CN(C)CCOc1ccc(C(=O)N2C/C(=C\c3ccc(Cl)cc3)C(=O)/C(=C/c3ccc(Cl)cc3)C2)cc1.Cl | – | Non-toxic | Non-toxic | 100% | Non-toxic | 7 | 1.56 mg/L | Non-toxic | –
Cl.O=C1/C(=C/c2ccc(Cl)cc2)CN(C(=O)c2ccc(OCCN3CCOCC3)cc2)C/C1=C\c1ccc(Cl)cc1 | 6.4 | Non-toxic | Non-toxic | 0% | Non-toxic | – | – | Non-toxic | Activity [14]: Non-toxic
CC[N+](C)(CC)CCOc1ccc(C(=O)N2C/C(=C\c3ccc(Cl)cc3)C(=O)/C(=C/c3ccc(Cl)cc3)C2)cc1.[I-] | 3.2 | Non-toxic | Non-toxic | 23% | Non-toxic | – | – | Non-toxic | –
Cc1ccc(/C=C2\CN(C(=O)c3ccc(OCCN4CCOCC4)cc3)C/C(=C\c3ccc(C)cc3)C2=O)cc1.Cl | 6.3 | Non-toxic | Non-toxic | 100% | Non-toxic | – | 0.78 mg/L | Non-toxic | –
CCN(CC)CCOc1ccc(C(=O)N2C/C(=C\c3ccc([N+](=O)[O-])cc3)C(=O)/C(=C/c3ccc([N+](=O)[O-])cc3)C2)cc1.Cl | – | – | – | 34% | – | 6.5 | – | – | –
O=C1/C(=C/c2ccc([N+](=O)[O-])cc2)CNC/C1=C\c1ccc([N+](=O)[O-])cc1 | – | Non-toxic | Non-toxic | – | Non-toxic | 5.3 | 0.2 mg/L (≈ 0.547 µM) | Non-toxic | Activity [9]: inactive; Activity [10]: inactive; Activity [11]: inactive; inhibition at 12.5 µg/mL [12]: 100%
Cl.O=C1/C(=C/c2ccc(Cl)cc2)CNC/C1=C\c1ccc(Cl)cc1 | – | Non-toxic | Non-toxic | – | Non-toxic | 6.8 | 6.25 mg/L | Non-toxic | inhibition at 12.5 µg/mL [12]: 99%
CC[N+](C)(CC)CCOc1ccc(C(=O)N2C/C(=C\c3ccccc3)C(=O)/C(=C/c3ccccc3)C2)cc1.[I-] | 2.2 | Toxic | Toxic | 0% | Toxic | – | – | Toxic | –
CCN(CC)CCOc1ccc(C(=O)N2C/C(=C\c3ccc(C)cc3)C(=O)/C(=C/c3ccc(C)cc3)C2)cc1.Cl | – | Non-toxic | Non-toxic | 100% | Non-toxic | 7.9 | 3.13 mg/L | Non-toxic | –
Cl.O=C1/C(=C/c2ccccc2)CN(C(=O)c2ccc(OCCN3CCCCC3)cc2)C/C1=C\c1ccccc1 | – | – | – | 100% | – | 7.1 | 6.25 mg/L | – | –
CCN(CC)CCOc1ccc(C(=O)N2C/C(=C\c3ccccc3)C(=O)/C(=C/c3ccccc3)C2)cc1.Cl | – | Non-toxic | – | 99% | Non-toxic | 7 | – | – | Activity [15]: Non-toxic
CC[N+](C)(CC)CCOc1ccc(C(=O)N2C/C(=C\c3ccc([N+](=O)[O-])cc3)C(=O)/C(=C/c3ccc([N+](=O)[O-])cc3)C2)cc1.[I-] | 1.8 | Toxic | Toxic | 0% | – | – | – | – | Activity [16]: Non-toxic
Cc1ccc(/C=C2\CN(C(=O)c3ccc(OCCN4CCCCC4)cc3)C/C(=C\c3ccc(C)cc3)C2=O)cc1.Cl | – | Non-toxic | Non-toxic | 100% | Non-toxic | 8 | 3.13 mg/L | – | –
